Data: ChEMBL document CHEMBL1833914, “Smardaesidins A-G, isopimarane and 20-nor-isopimarane diterpenoids from Smardaea sp., a fungal endophyte of the moss Ceratodon purpureus” (J Nat Prod, 2011)
Active and inactive are the calls of the source. No cut-off for these calls is given here.

Legend:
[1] = test system: NCI-H460; experiment: Cytotoxicity against human NCI-H460 cells after 72 hrs by Alamar blue assay; assay type: functional, cell-based; settings: NCI-H460, 72 h
[2] = test system: PC-3M; experiment: Cytotoxicity against human PC3M cells at 10 uM after 72 hrs by Alamar blue assay; assay type: functional, cell-based
[3] = test system: MCF7; experiment: Cytotoxicity against human MCF7 cells after 72 hrs by Alamar blue assay; assay type: functional, cell-based; settings: MCF7, 72 h
[4] = test system: MCF7; experiment: Cytotoxicity against human MCF7 cells at 10 uM after 72 hrs by Alamar blue assay; assay type: functional, cell-based
[5] = test system: SF-268; experiment: Cytotoxicity against human SF268 cells at 10 uM after 72 hrs by Alamar blue assay; assay type: functional, cell-based
[6] = test system: MDA-MB-231; experiment: Cytotoxicity against human MDA-MB-231 cells at 10 uM after 72 hrs by Alamar blue assay; assay type: functional, cell-based
[7] = test system: NCI-H460; experiment: Cytotoxicity against human NCI-H460 cells at 10 uM after 72 hrs by Alamar blue assay; assay type: functional, cell-based
[8] = test system: MDA-MB-231; experiment: Cytotoxicity against human MDA-MB-231 cells after 72 hrs by Alamar blue assay; assay type: functional, cell-based; settings: MDA-MB-231, 72 h
[9] = test system: SF-268; experiment: Cytotoxicity against human SF268 cells after 72 hrs by Alamar blue assay; assay type: functional, cell-based; settings: SF-268, 72 h
[10] = Cytotoxicity against human PC3M cells after 72 hrs by Alamar blue assay; assay type: functional, cell-based; settings: PC-3M
[11] = test system: MIA PaCa-2; experiment: Cytotoxicity against human MIAPaCa2 cells after 72 hrs by Alamar blue assay; assay type: functional, cell-based; settings: MIA PaCa-2, 72 h
[12] = test system: WI-38; experiment: Cytotoxicity against human WI38 cells after 72 hrs by Alamar blue assay; assay type: cell-based; settings: WI-38, 72 h
[13] = test system: PC-3; experiment: Cytotoxicity against human PC3 cells after 72 hrs by Alamar blue assay; assay type: functional, cell-based; settings: PC-3, 72 h
[14] = test system: MDA-MB-231; experiment: Inhibition of human MDA-MB-231 cell migration at 2 uM after 40 hrs by wound-healing assay; assay type: functional, cell-based
Outline: (§1)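 Wound-healing assay: MDA-MB-231 cells grown in DMEM/Ham's F-12 with 10% FBS and gentamicin (50 μg/mL) at 37 °C, 5% CO2. Cells seeded at 150 000/well and grown 24 h to >90% confluent monolayer. Monolayer scratched with toothpick, washed with PBS, fresh medium added, compound in DMSO added in duplicate, 40 h. LY294002 7.5 μM positive control. Wound area measured by ImageJ from three photos per well.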

[15] = test system: MDA-MB-231; experiment: Inhibition of human MDA-MB-231 cell migration after 40 hrs by wound-healing assay; assay type: functional, cell-based; settings: MDA-MB-231, 40 h; outline: as §1
[16] = test system: MDA-MB-231; experiment: Antiproliferative activity against human MDA-MB-231 cells after 72 hrs by Alamar blue assay; assay type: functional, cell-based; settings: MDA-MB-231, 72 h
Outline: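 alamarBlue proliferation/survival read-out in MDA-MB-231 after 72 h exposure. Reagent added to 10% final, 4 h incubation, fluorescence at ex 560/em 590 nm as percent of DMSO vehicle; IC50 and IC25 reported as mean ± error.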

[17] = test system: MDA-MB-231; experiment: Inhibition of human MDA-MB-231 cell migration at 5 uM after 40 hrs by wound-healing assay; assay type: functional, cell-based; outline: as §1

IC50 [15] [µM]	IC50 [16] [µM]	Compound	IC50 [1] [µM]	Activity [2]	IC50 [3] [µM]	Activity [4]	Activity [5]	Activity [6]	Activity [7]	IC50 [8] [µM]	IC50 [9] [µM]	IC50 [10] [µM]	IC50 [11] [µM]	IC50 [12] [µM]	IC50 [13] [µM]	inhibition [14]	IC25 [16] [µM]	inhibition [17]
–	–	C=C[C@]1(C)C=C2C(=O)[C@@]3(OC(C)=O)OC(=O)[C@@]4(CCCC(C)(C)[C@H]34)[C@@]2(O)CC1	2.8	Active	2	Active	Active	Active	Active	2.5	4.9	2.7	–	–	–	–	–	–
–	–	COc1cccc2c1C(=O)c1c(O)c3c(c(O)c1C2=O)C[C@@](O)(C(=O)CO)C[C@@H]3O[C@H]1C[C@H](N)[C@H](O)[C@H](C)O1 [DOXORUBICIN]	0.3	–	0.4	–	–	–	–	0.5	0.6	–	0.3	0.8	0.3	–	–	–
1.5	3	C=C[C@]1(C)C=C2C(=O)[C@@]3(O)OC(=O)[C@@]4(CCCC(C)(C)[C@H]34)[C@@]2(O)CC1 [SPHAEROPSIDIN A]	1.9	Active	3	Active	Active	Active	Active	1.4	2.1	2.4	2	3.7	2.5	Active	1.5	–
4.8	> 5	C=C[C@]1(C)C=C2C(=O)[C@@]3(O)OC(=O)[C@@]4(CCCC(C)(C)[C@H]34)[C@@]2(O)[C@H](O)C1 [SPHAEROPSIDIN D]	> 10	Active	> 10	Active	Active	Active	Active	3.7	7.5	> 10	9	> 10	9.6	–	> 5	Active
